Experimental data reported in PMC10251802 (Journal of Enzyme Inhibition and Medicinal Chemistry, 2023).
Where “and” joins values, the source holds several entries; their conditions need not be identical. Identical values can stand only once. Like-named read-outs stand apart in the source and are kept apart here. One block for each molecule: values may come before it.

Experiments:
A549 = assay: MTT anti-proliferative assay, A549; type: cell-based, human
MCF-7 = assay: MTT anti-proliferative assay, MCF-7; type: cell-based, human
EGFR^WT = EGFR^WT (Homo sapiens, UniProt P00533); assay: EGFR^WT kinase inhibition; type: biochemical
Sequence of EGFR^WT (P00533 25-1210): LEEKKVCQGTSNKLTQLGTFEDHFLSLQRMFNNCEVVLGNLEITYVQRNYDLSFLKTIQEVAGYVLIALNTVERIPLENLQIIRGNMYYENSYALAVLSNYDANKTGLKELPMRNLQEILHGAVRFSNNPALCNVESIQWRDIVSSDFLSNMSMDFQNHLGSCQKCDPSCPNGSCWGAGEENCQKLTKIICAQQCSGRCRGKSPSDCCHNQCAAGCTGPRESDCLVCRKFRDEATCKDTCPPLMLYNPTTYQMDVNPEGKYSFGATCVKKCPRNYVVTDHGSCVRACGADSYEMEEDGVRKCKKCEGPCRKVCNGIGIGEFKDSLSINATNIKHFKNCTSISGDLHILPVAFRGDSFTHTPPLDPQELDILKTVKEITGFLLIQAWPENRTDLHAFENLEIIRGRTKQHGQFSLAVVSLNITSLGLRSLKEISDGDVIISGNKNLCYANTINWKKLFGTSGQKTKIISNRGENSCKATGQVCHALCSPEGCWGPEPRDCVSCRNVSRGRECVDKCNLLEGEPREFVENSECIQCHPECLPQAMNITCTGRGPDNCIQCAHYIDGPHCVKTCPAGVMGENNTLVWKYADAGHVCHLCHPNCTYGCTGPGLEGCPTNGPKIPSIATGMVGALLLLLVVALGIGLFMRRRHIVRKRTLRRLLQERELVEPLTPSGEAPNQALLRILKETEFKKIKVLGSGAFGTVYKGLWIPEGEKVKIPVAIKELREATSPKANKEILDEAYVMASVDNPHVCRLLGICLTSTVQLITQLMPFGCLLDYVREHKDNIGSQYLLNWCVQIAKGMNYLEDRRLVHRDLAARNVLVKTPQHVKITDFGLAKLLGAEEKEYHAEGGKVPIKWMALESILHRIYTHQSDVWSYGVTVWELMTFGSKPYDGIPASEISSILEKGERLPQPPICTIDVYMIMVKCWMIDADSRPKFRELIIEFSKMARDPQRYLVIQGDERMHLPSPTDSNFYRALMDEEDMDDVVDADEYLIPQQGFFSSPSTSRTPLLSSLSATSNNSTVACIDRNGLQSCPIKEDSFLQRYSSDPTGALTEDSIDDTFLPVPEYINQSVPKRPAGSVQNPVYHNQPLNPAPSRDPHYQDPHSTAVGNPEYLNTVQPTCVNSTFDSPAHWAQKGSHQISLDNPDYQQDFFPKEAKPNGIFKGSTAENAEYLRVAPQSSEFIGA

WI-38 = assay: Safety assay; settings: for IC50: Homo sapiens, WI-38, read-out: Cell lines IC50 WI-38
EGFR^T790M = EGFR^T790M (Homo sapiens, UniProt P00533, T790M); assay: EGFR^T790M kinase inhibition; type: biochemical
Sequence of EGFR^T790M (P00533 25-1210 T790M): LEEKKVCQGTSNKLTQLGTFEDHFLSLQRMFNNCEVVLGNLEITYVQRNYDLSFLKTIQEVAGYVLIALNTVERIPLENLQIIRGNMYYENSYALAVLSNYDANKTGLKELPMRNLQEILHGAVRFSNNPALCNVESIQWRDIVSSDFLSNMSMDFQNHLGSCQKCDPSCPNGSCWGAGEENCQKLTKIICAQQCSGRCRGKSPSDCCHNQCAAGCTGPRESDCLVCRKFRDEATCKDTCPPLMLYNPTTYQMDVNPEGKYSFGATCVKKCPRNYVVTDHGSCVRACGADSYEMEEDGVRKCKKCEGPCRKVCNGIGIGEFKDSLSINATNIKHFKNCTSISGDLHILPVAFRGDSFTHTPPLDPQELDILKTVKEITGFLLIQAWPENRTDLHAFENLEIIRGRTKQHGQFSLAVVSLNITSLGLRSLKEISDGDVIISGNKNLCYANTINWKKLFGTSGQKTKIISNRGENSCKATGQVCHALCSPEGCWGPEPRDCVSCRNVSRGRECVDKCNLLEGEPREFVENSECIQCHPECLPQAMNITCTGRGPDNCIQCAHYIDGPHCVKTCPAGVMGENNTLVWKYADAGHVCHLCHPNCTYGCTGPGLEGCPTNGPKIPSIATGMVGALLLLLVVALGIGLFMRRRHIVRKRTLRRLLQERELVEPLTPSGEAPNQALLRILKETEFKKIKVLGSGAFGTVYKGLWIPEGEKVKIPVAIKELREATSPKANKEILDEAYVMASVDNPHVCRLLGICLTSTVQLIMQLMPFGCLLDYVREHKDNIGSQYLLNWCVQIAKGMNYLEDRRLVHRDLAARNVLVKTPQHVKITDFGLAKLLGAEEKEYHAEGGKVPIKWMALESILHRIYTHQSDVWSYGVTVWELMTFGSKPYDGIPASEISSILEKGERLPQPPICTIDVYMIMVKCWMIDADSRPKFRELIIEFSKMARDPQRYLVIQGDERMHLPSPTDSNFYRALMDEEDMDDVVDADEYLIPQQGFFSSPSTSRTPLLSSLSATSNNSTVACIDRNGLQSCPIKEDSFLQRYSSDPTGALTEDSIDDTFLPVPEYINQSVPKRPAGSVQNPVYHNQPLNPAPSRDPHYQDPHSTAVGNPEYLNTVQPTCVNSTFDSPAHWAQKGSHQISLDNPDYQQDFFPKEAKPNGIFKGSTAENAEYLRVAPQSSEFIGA

A549 cells [1] = assay: Cell cycle analysis by flow cytometry; type: cell-based, human; settings: A549, 17.79 µM, 72 h
In short: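 A549 cells were exposed to the test compound at 17.79 μM for 72 h, with untreated A549 cells as comparator. Cell-cycle distribution was read by flow cytometry as the percentage of the population in Sub-G1, G1, S and G2/M phases.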

A549 cells [2] = assay: Apoptosis analysis, Annexin-V/propidium iodide staining; type: cell-based, human; settings: A549, 17.79 µM, 72 h
In short: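 Annexin-V-FITC/propidium iodide double staining of A549 cells exposed to the test compound (17.79 μM, 72 h), analysed by flow cytometry.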

BAX and Bcl-2 genes = assay: BAX and Bcl-2 gene expression by quantitative RT-PCR; type: cell-based, human; settings: A549, 17.79 µM, 72 h
[3] = Homo sapiens, A549, read-out: Cell lines IC50 A549
[4] = Homo sapiens, MCF7, read-out: Cell lines IC50 MCF-7

IC50 (A549; [3]): 17.5 µM | IC50 (MCF-7; [4]): 21.4 µM | IC50 (EGFR^WT): 0.0356 µM
Molecule: CC1CCc2c(sc3ncnc(Nc4ccc(S(N)(=O)=O)cc4)c23)C1 (centres unmarked) [5f, 4-((7-Methyl-5,6,7,8-tetrahydrobenzo[4,5]thieno[2,3-d]pyrimidin-4-yl)amino)benzene sulphonamide]

IC50 (A549; [3]): 19.9 µM | IC50 (MCF-7; [4]): 29.2 µM
Molecule: CC1CCc2c(sc3ncnc(Nc4ccccc4S(N)(=O)=O)c23)C1 (centres unmarked) [5e, 2-((7-Methyl-5,6,7,8-tetrahydrobenzo[4,5]thieno[2,3-d]pyrimidin-4-yl)amino)benzene sulphonamide]

IC50 (A549; [3]): 4.18 µM | IC50 (MCF-7; [4]): 14.3 µM
Molecule: C#Cc1cccc(Nc2ncnc3cc(OCCOC)c(OCCOC)cc23)c1 [Erlotinib, reference compound]
IC50 (WI-38): 28.5 µM

IC50 (A549; [3]): 28.7 µM | IC50 (MCF-7; [4]): 35.7 µM
Molecule: CC1CCc2c(sc3ncnc(NNC(N)=S)c23)C1 (centres unmarked) [7a, 2–(7-Methyl-5,6,7,8-tetrahydro[1]benzothieno[2,3-d]pyrimidin-4-yl)hydrazine carbothioamide]

IC50 (A549; read-out: Cell lines IC50 A549, MTT, mean of three experiments): 21.2 µM | IC50 (MCF-7; read-out: Cell lines IC50 MCF-7, MTT, mean of three experiments): 26.6 µM
Molecule: N-((7-Methyl-5,6,7,8-tetrahydro[1]benzothieno[2,3-d]pyrimidin-4-yl)methyl) aniline [compound 6]

IC50 (A549; [3]): 18.4 µM | IC50 (MCF-7; [4]): 23.7 µM
Molecule: CC1CCc2c(sc3ncnc(NN)c23)C1 (centres unmarked) [7b, 4-Hydrazinyl-7-methyl-5,6,7,8-tetrahydro[1]benzothieno[2,3-d]pyrimidine]

IC50 (A549; [3]): 27.1 µM | IC50 (MCF-7; [4]): 30 µM
Molecule: COc1ccc(Nc2ncnc3sc4c(c23)CCC(C)C4)cc1 (centres unmarked) [5c, N-(4-Methoxyphenyl)-7-methyl-5,6,7,8-tetrahydrobenzo[4,5]thieno[2,3-d]pyrimidin-4-amine]

IC50 (A549; [3]): 17.8 µM | IC50 (MCF-7; [4]): 22.7 µM | IC50 (EGFR^WT): 0.0372 µM | IC50 (EGFR^T790M): 0.204 µM
Molecule: CC1CCc2c(sc3ncnc(Nc4ccccc4F)c23)C1 (centres unmarked) [5b, N-(2-Fluorophenyl)-7-methyl-5,6,7,8-tetrahydrobenzo[4,5]thieno[2,3-d]pyrimidin-4-amine]
Cell cycle distribution % G2/M (A549 cells [1]): 38.61% and 38.61 ± 2.11 % | Cell cycle distribution %G1 (A549 cells [1]): 23.19% and 23.19 ± 2.18 % | Cell cycle distribution %S (A549 cells [1]): 37.66% and 37.66 ± 4.19 % | Cell cycle distribution %Sub-G1 (A549 cells [1]): 0.54% and 0.54 ± 0.09% | Apoptosis Early (right bottom) (A549 cells [2]): 17.84% and 17.84 ± 3.68% | Apoptosis Late (right top) (A549 cells [2]): 45.71% and 45.71 ± 5.77 % | Necrosis (left top) (A549 cells [2]): 2.12 ± 0.11 | Viable (left bottom) (A549 cells [2]): 34.33 ± 2.20 | BAX/Bcl-2 ratio (BAX and Bcl-2 genes; control set to 1): 8.3 fold change and 8.35 ± 1.09 fold change | Gene expression BAX (BAX and Bcl-2 genes; control set to 1): 3 fold change and 2.97 ± 0.14 fold change | Gene expression Bcl-2 (BAX and Bcl-2 genes; control set to 1): 0.37 ± 0.06 fold change | downregulation of the Bcl-2 gene (BAX and Bcl-2 genes; vs untreated cells): 3 fold | IC50 (WI-38): 70.1 µM | times safer against WI-38 than erlotinib (WI-38; ratio of WI-38 IC50 values vs erlotinib): 2.5 fold

IC50 (A549; [3]): 20.6 µM | IC50 (MCF-7; [4]): 29.3 µM
Molecule: CC1CCc2c(sc3ncnc(Nc4ccc(Cl)cc4)c23)C1 (centres unmarked) [5a, N-(4-Chlorophenyl)-7-methyl-5,6,7,8-tetrahydrobenzo[4,5]thieno[2,3-d]pyrimidin-4-amine]

IC50 (A549; [3]): 34.8 µM | IC50 (MCF-7; [4]): 35.5 µM
Molecule: CC1CCc2c(sc3ncnc(Nc4ccc(N)cc4)c23)C1 (centres unmarked) [5d, N^1-(7-Methyl-5,6,7,8-tetrahydro[1]benzothieno[2,3-d]pyrimidin-4-yl)benzene-1,4-diamine]
